Here are results for eleven molecules from ChEMBL document CHEMBL1149266, “2,3-diaminopyridine bradykinin B1 receptor antagonists” (J Med Chem, 2004).

Data set [1] concerns the target T1, B1 bradykinin receptor (Homo sapiens, UniProt P46663).
T1 sequence (P46663 whole entry): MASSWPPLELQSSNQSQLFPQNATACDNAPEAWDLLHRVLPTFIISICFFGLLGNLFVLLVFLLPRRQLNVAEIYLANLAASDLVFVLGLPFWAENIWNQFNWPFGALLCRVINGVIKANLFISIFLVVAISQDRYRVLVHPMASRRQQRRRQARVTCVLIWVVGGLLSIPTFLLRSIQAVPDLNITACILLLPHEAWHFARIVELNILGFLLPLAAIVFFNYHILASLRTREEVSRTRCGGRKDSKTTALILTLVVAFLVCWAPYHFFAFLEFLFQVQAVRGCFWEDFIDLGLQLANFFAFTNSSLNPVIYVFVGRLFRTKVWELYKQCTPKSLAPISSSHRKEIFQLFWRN
Kind of data set: Displacement of [3H]des-arg10, leu9-kallidin from human bradykinin B1 receptor expressed in CHO cells. The data set is classed as cell-based. The method, boiled down: (§1)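 Radioligand binding using CHO cells that stably express the human B1 or B2 receptor, with the appropriate radioligand for each; Ki in nM.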
A general note: Displacement assays read how much labelled ligand stays bound in the presence of the test substance.

Data set [2] has as its target T1, B1 bradykinin receptor. Kind of data set: Antagonist activity at bradykinin B1 receptor expressed in CHO cells assessed as inhibition of des-arg10-kallidin-induced increase in cytosolic calcium level by FLIPR assay. The data set is classed as functional, cell-based. The method, boiled down: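 FLIPR functional assay using functionally active human B1 receptors; IC50 in nM.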

The nature of data set [3]: Oral bioavailability in Sprague-Dawley rat at 10 mg/kg, po. The note with it: in vivo. The data set is classed as ADME, organism-based.
A short description of data set [4]: Half life in Sprague-Dawley rat at 2 mg/kg, iv. In kind it is ADME, organism-based. Details: dose 2 mg/kg, route intravenous. Conditions: in vivo.
A short description of data set [5]: Clearance in Sprague-Dawley rat at 2 mg/kg, iv. The data set is classed as ADME, organism-based. Conditions: in vivo. Further details: dose 2 mg/kg, route intravenous.
A short description of data set [6]: Oral bioavailability in mongrel dog at 3 mg/kg, po. In kind it is ADME, organism-based, Canis lupus familiaris. The note with it: in vivo.
A short description of data set [7]: Half life in mongrel dog at 1 mg/kg, iv. Further details: dose 1 mg/kg, route intravenous. The data set is classed as ADME, organism-based, Canis lupus familiaris. The note with it: in vivo.
The nature of data set [8]: Clearance in mongrel dog at 1 mg/kg, iv. The data set is classed as ADME, organism-based, Canis lupus familiaris. Details: dose 1 mg/kg, route intravenous. Conditions: in vivo.
For data set [9], the target named is T2, B1 bradykinin receptor (Rattus norvegicus, UniProt P97583).
T2 sequence (P97583 whole entry): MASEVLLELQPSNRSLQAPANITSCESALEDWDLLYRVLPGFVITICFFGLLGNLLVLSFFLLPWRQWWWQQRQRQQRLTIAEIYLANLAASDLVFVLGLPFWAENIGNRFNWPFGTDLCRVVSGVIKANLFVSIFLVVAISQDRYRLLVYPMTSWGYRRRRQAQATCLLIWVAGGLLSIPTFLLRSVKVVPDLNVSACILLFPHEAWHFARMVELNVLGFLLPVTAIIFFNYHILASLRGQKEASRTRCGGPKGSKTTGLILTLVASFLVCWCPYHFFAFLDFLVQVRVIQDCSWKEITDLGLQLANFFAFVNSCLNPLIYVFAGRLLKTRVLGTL
As to the kind of experiment: Displacement of [3H]des-arg10 kallidin from rat bradykinin B1 receptor expressed in CHO cells. In kind it is cell-based. The method, boiled down:
(§2)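 Radioligand binding at rat or rabbit B1 receptor; Ki in nM. Values are the average of at least two experiments, with ±25% interassay variability.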

Data set [10] addresses T3, B1 bradykinin receptor (Oryctolagus cuniculus, UniProt P48748).
T3 sequence (P48748 whole entry): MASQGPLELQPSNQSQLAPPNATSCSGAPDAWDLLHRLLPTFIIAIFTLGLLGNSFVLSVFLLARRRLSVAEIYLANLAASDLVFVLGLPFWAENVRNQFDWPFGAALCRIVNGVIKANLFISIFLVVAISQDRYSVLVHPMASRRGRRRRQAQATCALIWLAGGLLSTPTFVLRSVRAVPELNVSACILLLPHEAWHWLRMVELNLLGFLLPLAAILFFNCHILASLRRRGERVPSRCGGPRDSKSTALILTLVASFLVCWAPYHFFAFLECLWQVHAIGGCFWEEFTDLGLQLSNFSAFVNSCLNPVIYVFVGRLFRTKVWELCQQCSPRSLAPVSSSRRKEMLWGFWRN
As to the kind of experiment: Binding affinity to rabbit bradykinin B1 receptor. The method in brief:
as §2

The target of data set [11] is T3, B1 bradykinin receptor. Kind of data set: Activity at rabbit bradykinin B1 receptor assessed by FLIPR assay. The data set is classed as functional. The method in brief: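 FLIPR functional assay using functionally active rabbit B1 receptors; IC50 in nM. Values are the average of at least two experiments, with ±30% interassay variability.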
Data set [12] has as its target T4, B1 bradykinin receptor (Oryctolagus cuniculus) (UniProt P48748).
T4 sequence (whole entry): T3 sequence (P48748 whole entry)
As to the kind of experiment: Inhibition of desArg9-bradykinin-induced decrease in mean arterial blood pressure in iv dosed New Zealand white rabbit. In kind it is functional, organism-based. The method, boiled down:
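Rabbits received iv LPS to induce vascular B1 receptors. The depressor blood pressure response to DABK (1 μg/kg iv) was recorded. Rising iv doses of antagonist were given as pretreatment before repeated DABK doses, giving an AD50 (mg/kg). Three rabbits per experiment.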

The subject of data set [13] is Oryctolagus cuniculus. Kind of data set: Antinociceptive effect against CFA-induced hyperalgesia in iv dosed New Zealand rabbit model by spinal nociceptive reflex assay. In kind it is functional. Conditions: read-out: ID50 (the source's name). The method in brief:
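CFA was used to induce mechanical hyperalgesia in the rabbit hind paw. The read-out was inhibition of the spinal nociceptive reflex to a noxious pinch of the inflamed paw. Antagonist was dosed iv over a dose range, giving an ID50 (mg/kg). Three rabbits per experiment.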

The target of data set [14] is T5, B2 bradykinin receptor (Homo sapiens, UniProt P30411).
T5 sequence (P30411 whole entry): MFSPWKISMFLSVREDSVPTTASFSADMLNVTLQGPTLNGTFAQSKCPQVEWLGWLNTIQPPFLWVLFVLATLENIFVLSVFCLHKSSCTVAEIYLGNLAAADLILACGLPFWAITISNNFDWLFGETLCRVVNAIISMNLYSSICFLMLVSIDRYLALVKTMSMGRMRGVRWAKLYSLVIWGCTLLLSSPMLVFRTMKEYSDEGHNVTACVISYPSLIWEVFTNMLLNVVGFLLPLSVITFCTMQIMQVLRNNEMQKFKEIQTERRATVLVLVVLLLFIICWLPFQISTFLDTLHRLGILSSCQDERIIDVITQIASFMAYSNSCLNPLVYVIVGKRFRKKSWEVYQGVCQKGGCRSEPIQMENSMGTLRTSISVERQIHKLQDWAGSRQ
As to the kind of experiment: Displacement of [3H]bradykinin from human bradykinin B2 receptor expressed in CHO cells. The data set is classed as cell-based. The method in brief: as §1

As usually defined, the Ki is the equilibrium dissociation constant of an inhibitor or competing ligand from its target. Low readings indicate higher affinity, high ones lower affinity. As usually defined, the IC50 is the midpoint of a concentration-inhibition curve. The term bioavailability denotes dose-corrected exposure relative to a reference, in per cent. Low readings indicate poor availability, high ones good availability. As usually defined, the half-life is the time needed for the level to fall by half in the phase considered. Read a low half-life as fast loss. As usually defined, the clearance is the volume of plasma or blood freed of the substance per unit of time. Low readings indicate a low capacity for elimination, high ones a high capacity for elimination. Turning to `C[C@@H](Nc1nccc(Cl)c1NC(=O)CC#N)c1ccc(-c2cccc(F)c2-c2nnn(C)n2)cc1`, the Ki was 0.5 nM (antagonist) in data set [1], 119 nM (antagonist) in [9] and 3 nM (antagonist) in data set [10]. Moreover, the IC50 was 1.17 nM (antagonist) in [2] and 3.9 nM (antagonist) in data set [11]. The figures for the bioavailability in data set [3] and in data set [6] were 73% and 69%, respectively. Also, the values for the half-life in data set [4] and in data set [7] were 7.8 h and 3.8 h, respectively. The clearance in data set [5] came to 9 mL/min/kg; in data set [8], 2.4 mL/min/kg. The same molecule gave an AD50 in data set [12] of 0.28 mg/kg. Besides, the ED50 in data set [13] turned out to be 3.1 mg/kg.
Turning to `C[C@@H](Nc1nccc(Cl)c1NC(=O)CC#N)c1ccc(-c2cccc(F)c2C(F)(F)F)cc1`, the Ki in data set [1] is 1.1 nM (antagonist). This molecule came in with a bioavailability in data set [3] of 52%. In data set [4], this molecule had a half-life of 1.8 h. In data set [5], the clearance is 36 mL/min/kg.
Take `CCCCC(=O)Nc1cccnc1NCc1ccc(-c2ccccc2C(=O)OC)cc1`: the Ki in data set [1] was 200 nM (antagonist).
On to `COC(=O)c1c(F)cccc1-c1ccc([C@@H](C)Nc2nccc(Cl)c2NC(=O)CC#N)cc1`, for which the inhibition constant (Ki) in [1] was 0.4 nM (antagonist); in data set [9] it was 35.3 nM (antagonist); in data set [10], 0.69 nM (antagonist). Moreover, the IC50 in data set [2] is given as 0.25 nM (antagonist); in [11], 2.4 nM (antagonist). The values for the bioavailability in data set [3] and in data set [6] were 50% and 34%, respectively. For the same molecule, the results for the half-life in [4] and in data set [7] were 2.1 h and 2.7 h, respectively. For the same molecule, the figures for the clearance in [5] and in data set [8] were 11 mL/min/kg and 9 mL/min/kg, respectively. The molecule further yielded an AD50 in data set [12] of 0.57 mg/kg. Moreover, the ED50 in [13] was determined as 2.1 mg/kg.
Take `COC(=O)c1c(Cl)cccc1-c1ccc([C@@H](C)Nc2nccc(Cl)c2NC(=O)CC#N)cc1`: the Ki in [1] is 0.7 nM (antagonist); in data set [9] it was 35.7 nM (antagonist); in [10], 1.1 nM (antagonist). The 50% inhibitory concentration (IC50) is 0.85 nM (antagonist) in data set [2] and 7.2 nM (antagonist) in [11]. The values for the bioavailability in data set [3] and in data set [6] were 43% and 23%, respectively. For the same molecule, the half-life in data set [4] was 1.3 h; in [7], 6.3 h. For the same molecule, the clearance in data set [5] turned out to be 24 mL/min/kg; in [8] it was 8.7 mL/min/kg. Further, the AD50 in [12] came to 0.8 mg/kg. Also, the ED50 in [13] came out at 0.9 mg/kg.
On to `COC(=O)c1ccc(Cl)cc1-c1ccc([C@@H](C)Nc2nccc(Cl)c2NC(=O)CC#N)cc1`, for which, in data set [1], the inhibitory constant (Ki) is on record as 0.8 nM (antagonist). Besides, the 50% inhibitory concentration (IC50) in data set [2] was 1.5 nM (antagonist). Also, the bioavailability in data set [3] is 6%; in data set [6], 2%. Besides, the half-life in data set [4] was 0.5 h; in data set [7], 0.9 h. Further, the clearance in data set [5] came to 25 mL/min/kg; in data set [8] it was 5.5 mL/min/kg.
As for `Cc1nc(-c2c(F)cccc2-c2ccc([C@@H](C)Nc3nccc(Cl)c3NC(=O)CC#N)cc2)no1`, the Ki in data set [1] is 0.7 nM (antagonist). For the same molecule, the half-maximal inhibitory concentration (IC50) in data set [2] is listed as 0.78 nM (antagonist). In addition, the bioavailability was 50% in data set [3] and 25% in data set [6]. Further, the half-life in data set [4] was 12.9 h; in data set [7] it was 2 h. Besides, the clearance came to 4.9 mL/min/kg in data set [5] and 5.9 mL/min/kg in data set [8].
For the molecule `C[C@@H](Nc1nccc(Cl)c1NC(=O)CC#N)c1ccc(-c2cccc(F)c2C#N)cc1`, the Ki in data set [1] is reported as 2 nM (antagonist). This molecule also registered a bioavailability in data set [3] of 80%. The half-life in data set [4] is 0.9 h. In data set [5], this molecule showed a clearance of 8.3 mL/min/kg.
`C[C@@H](Nc1nccc(Cl)c1NC(=O)CC#N)c1ccc(-c2cccc(F)c2-c2nnnn2C)cc1`: the inhibitory constant (Ki) is reported as 6 nM (antagonist) in data set [1], 12 nM (antagonist) in data set [9] and 41.5 nM (antagonist) in data set [10].
With `Cc1noc(-c2c(F)cccc2-c2ccc([C@@H](C)Nc3nccc(Cl)c3NC(=O)CC#N)cc2)n1`, the Ki in [1] is recorded as 0.5 nM (antagonist); in data set [9] it was 81 nM (antagonist); in data set [10], 2.7 nM (antagonist). For the same molecule, the IC50 in data set [2] was 0.94 nM (antagonist); in data set [11], 12.3 nM (antagonist). For the same molecule, the bioavailability is 62% in data set [3] and 14% in [6]. For the same molecule, the half-life in data set [4] was 8.8 h; in data set [7] it was 2.1 h. In addition, the clearance in data set [5] is 9.5 mL/min/kg; in data set [8], 7.3 mL/min/kg.
Turning to `COC(=O)c1ccc(C)cc1-c1ccc([C@@H](C)Nc2nccc(C)c2NC(=O)CC#N)cc1`, the Ki is 1.2 nM (antagonist) in [1] and over 10000 nM in data set [14]. Also, the concentration for half-maximal inhibition (IC50) in data set [2] is 1.4 nM (antagonist). The molecule also returned a bioavailability in data set [3] of 21%. This molecule gave a half-life in data set [4] of 0.6 h. In addition, the clearance in [5] was determined as 42 mL/min/kg.
